DENV2 CPE – inhibitors of DENV2 cytopathic effect, primary screen, cell-based, plate reader, single concentration. DENV2-infected cells, cytopathic effect rescue. CPE inhibition, % at 9.99 µM. 350,000 tested, 1.7% active; in the data active means CPE inhibition above about 20%, passing the limit was not always enough; tested in BHK-21 cells
PglD inh – C. jejuni PglD acetyltransferase inhibitors, primary screen, biochemical, DTNB colorimetric, single point. inhibition, % at 12.5 µM. AID 602405, 2012. 360,000 tested, 0.098% active. purified PglD enzyme, DTNB colorimetric CoA detection. UDP-N-acetylbacillosamine N-acetyltransferase PglD (Campylobacter jejuni); in the data active means inhibition above about 16%, passing the limit was not always enough
Env fusion inh – inhibitors of HIV-1 Env-driven cell-cell fusion, primary screen, HeLa-JRFL effector, CEM21 target cells, luciferase. inhibition, % at 12.3 µM. 360,000 tested, 1.1% active. AID 651610, 2012;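 active means mean replicate inhibition score of at least 50 and every replicate individually at or above 50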
FN deposition inh – inhibitors of fibronectin matrix deposition, primary screen, AH1F cells, Alexa488-fibronectin fluorescence, plate reader; AID 743247, 2014; AH1F fibroblasts, overnight; 350,000 tested, 0.086% active; inhibition, % at 12.6 µM;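 active means mean inhibition across replicates of 30% or more, regardless of how many single replicates reach that level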
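material = AH1F fibroblast monolayer depositing Alexa488-labelled fibronectin into matrix | amount = 10000 AH1F cells/well | buffer or medium = DMEM plus 2% serum, read in PBS | incubation = 1 h cell adhesion before compound, then overnight fibronectin incubation | detection = fluorescence at 485 nm excitation, 525 nm emission | evaluation = percent inhibition as loss of matrix-bound fibronectin fluorescence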
PGC1a acetyl inh – inhibitors of PGC1a acetylation signal, primary screen, cell-based, U2OS, AlphaScreen, inhibitor mode; AlphaScreen anti-acetyl-lysine; with virally co-expressed GCN5 acetyltransferase; inhibition, % at 15.6 µM; 350,000 tested, 0.17% active;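 active means every replicate shows inhibition of at least 40%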
Ecoli rRNA inh – reduced GFP signal of wild-type E. coli, primary screen, bacterial rRNA inhibitor project, GFP/RFP fluorescence, OD600, single point. E. coli WT GFP vs humanized-ribosome RFP mutants, 24 h; active compounds read low; DMSO median 0, no signal -100. GFP signal change (wild-type ribosome), % (concentration not given with the values). 350,000 tested, 1.6% active;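 active means significant combined selectivity score with lowered wild-type GFP, culture density cut under 30%, mutant RFP and density less affected; inactive means any of these conditions unmet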
Numbers stand for hits; – = inactive; · = no result shown; ! = repeats disagree; [ ] = dose if it differs, or a comment. Sampled rows, rich in hits. Any-hit rate of the full collection: about 3.5%.

SMILES | DENV2 CPE | PglD inh | Env fusion inh | FN deposition inh | PGC1a acetyl inh | Ecoli rRNA inh
O=c1[nH]nc(-c2ccc(NCCCO)c([N+](=O)[O-])c2)c2ccccc12 | – | – | – | – | 59.3 | –
C[C@H]1CN([C@@H](C)CO)C(=O)c2cc(NS(=O)(=O)c3cn(C)cn3)ccc2O[C@@H]1CN(C)C(=O)Nc1ccccc1 | – | – | – | · | – | –
COc1ccc(NC(=O)N2C[C@H](O)COC[C@H]3O[C@@H](CC(=O)NCc4ccccc4OC)CC[C@@H]32)cc1 | – | – | · | – | – | –
COc1cccc(NC(=O)CNC(=O)c2ccccc2)c1 | · | – | · | · | – | ·
C[C@H](O)C#Cc1ccc([C@H]2[C@@H](CO)N3CCCCN(C(=O)c4ccc(F)cc4)C[C@@H]23)cc1 | 33 | – | · | · | – | –
C[C@@H]1CN([C@@H](C)CO)C(=O)c2cc(C#CCc3ccccc3)cnc2O[C@@H]1CN(C)C(=O)Cc1cccnc1 | – | – | – | · | – | –
O=C(C[C@H]1C=C[C@H](NC(=O)C2CCOCC2)[C@@H](CO)O1)Nc1ccccc1 | – | · | · | · | – | –
C[C@@H]1CCCCO[C@@H](CN(C)Cc2ccc(Cl)c(Cl)c2)[C@@H](C)CN([C@@H](C)CO)C(=O)c2cc(NS(=O)(=O)c3ccccc3)ccc2O1 | 23 | – | – | · | – | –
CC(C)c1cn(CC[C@H]2CC[C@@H](NC(=O)C3CCCC3)[C@@H](CO)O2)nn1 | – | – | – | – | – | –
Cc1ccc(S(=O)(=O)Nc2ccccc2CNc2ccc(Br)cn2)cc1 | · | · | – | – | · | ·
C[C@H](CO)N1C[C@H](C)[C@H](CN(C)C(=O)Nc2ccccc2)Oc2ccc(N(C)C)cc2CC1=O | 45 | – | – | · | – | –
C[C@H]1CCCCO[C@H](CN(C)Cc2ccc(C(F)(F)F)cc2)[C@@H](C)CN([C@@H](C)CO)C(=O)c2cc(NS(=O)(=O)c3cccs3)ccc2O1 | – | – | – | · | – | –
COc1ccccc1/C=C(/C(=O)OCC(=O)Nc1ccccc1C)c1ccccc1 | – | – | – | – | · | -22
CCCCCCCCN1C(=O)[C@H](CC(=O)NCCC(C)C)C[C@@]2(C(=O)OCC)CCCC=C12 | 20.1 | · | 61.3 | – | · | –
CC1=Nc2ccccc2N=C(NC(=O)CSC(=S)N2CCCCC2)C1c1ccccc1 (stereo not drawn) | – | · | – | – | · | -21.1
CN(C)CC#Cc1ccc([C@@H]2[C@@H](CO)N3C(=O)CN(C(=O)c4cccc(F)c4)C[C@@H]23)cc1 | – | · | · | · | – | –
CO[C@H](CN(C)S(=O)(=O)c1ccc(F)cc1)[C@@H](C)CN([C@@H](C)CO)S(=O)(=O)c1cccc(Cl)c1 | – | – | · | – | – | –
C[C@H]1CCCCO[C@H](CN(C)C(=O)Nc2cccc3ccccc23)[C@@H](C)CN([C@@H](C)CO)C(=O)c2cc(NS(=O)(=O)c3ccc(F)cc3)ccc2O1 | 26 | – | 87[16.7 µM] | – | – | –
COCCCN(C(=S)NC(=O)C12CC3CC(CC(C3)C1)C2)c1c(N)n(Cc2ccccc2)c(=O)[nH]c1=O | – | · | 84.4 | – | – | –
COCC(=O)Nc1ccc2c(c1)C(=O)N(C)C[C@H](OC)[C@H](C)CN(CC1CC1)[C@@H](C)CO2 | – | – | · | – | – | –
CC[C@@]12C(=O)N(c3cccc(C)c3)C(=O)N1[C@H](c1ccc(Br)cc1)[C@@H]1C(=O)N(C(C)(C)C)C(=O)[C@@H]12 | – | – | – | – | – | –
CCCNC(=O)N1[C@H](C#N)[C@@H](c2ccccc2)[C@@H]1CO | – | – | – | – | – | –
